{
  "source": "paper PMC10395006",
  "about": "(Archives of toxicology, 2022)",
  "key": {"[1]": {"conditions": "cited from earlier work"}, "HepG2 cells [2]": {"test_system": "HepG2 cells"}, "[3]": {"biological_target": "T1, CYP2D6-overexpressing HepG2 cells (Homo sapiens, UniProt P10635)", "T1 sequence (P10635 whole entry)": "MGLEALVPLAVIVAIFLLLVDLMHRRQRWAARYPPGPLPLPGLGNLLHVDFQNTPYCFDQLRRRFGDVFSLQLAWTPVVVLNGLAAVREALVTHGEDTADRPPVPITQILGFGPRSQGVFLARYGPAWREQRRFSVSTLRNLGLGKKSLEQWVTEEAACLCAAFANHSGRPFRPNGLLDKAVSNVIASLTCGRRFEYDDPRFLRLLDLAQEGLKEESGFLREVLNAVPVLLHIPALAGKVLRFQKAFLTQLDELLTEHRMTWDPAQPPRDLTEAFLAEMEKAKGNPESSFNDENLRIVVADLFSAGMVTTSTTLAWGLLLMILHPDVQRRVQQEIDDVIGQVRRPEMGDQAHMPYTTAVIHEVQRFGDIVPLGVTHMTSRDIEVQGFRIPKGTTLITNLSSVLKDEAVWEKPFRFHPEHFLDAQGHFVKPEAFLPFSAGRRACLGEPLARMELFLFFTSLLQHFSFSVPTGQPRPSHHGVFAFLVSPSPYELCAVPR"}, "CYP3A4": {"test_system": "CYP3A4", "conditions": "human liver microsomes"}, "CYP2C19": {"biological_target": "CYP2C19 (Homo sapiens, UniProt P33261)", "sequence (P33261 whole entry)": "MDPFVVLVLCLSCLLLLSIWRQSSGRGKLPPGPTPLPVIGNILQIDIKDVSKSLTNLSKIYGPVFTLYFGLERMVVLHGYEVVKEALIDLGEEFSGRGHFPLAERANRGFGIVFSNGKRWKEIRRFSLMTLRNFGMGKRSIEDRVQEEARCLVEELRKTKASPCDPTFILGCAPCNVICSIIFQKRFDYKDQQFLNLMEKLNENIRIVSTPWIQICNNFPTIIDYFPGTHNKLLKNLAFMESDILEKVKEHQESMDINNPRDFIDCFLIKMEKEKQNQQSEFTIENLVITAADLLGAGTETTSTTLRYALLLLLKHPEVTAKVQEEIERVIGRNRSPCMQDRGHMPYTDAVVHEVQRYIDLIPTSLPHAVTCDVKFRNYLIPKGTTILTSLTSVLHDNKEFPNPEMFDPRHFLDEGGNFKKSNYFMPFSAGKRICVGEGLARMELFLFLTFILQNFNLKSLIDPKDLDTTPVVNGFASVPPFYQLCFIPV", "conditions": "human liver microsomes"}, "[4]": {"test_system": "Primary human hepatocytes", "assay": "Cellular ATP assay", "assay_type": "cell-based", "conditions": "24 h"}, "HepG2 cells [5]": {"test_system": "HepG2 cells", "assay": "Cellular ATP assay", "assay_type": "cell-based, human", "conditions": "24 h"}, "HepG2 cells [6]": {"test_system": "HepG2 cells", "assay": "Lactate dehydrogenase", "assay_type": "cell-based, human", "conditions": "2.5-10 μM, 24 h"}, "HepG2 cells [7]": {"test_system": "HepG2 cells", "assay": "Caspase 3/7 activity", "assay_type": "cell-based, human", "conditions": "7.5 or 10 μM, 24 h"}, "HepG2 cells [8]": {"test_system": "HepG2 cells", "assay": "Mitochondrial membrane potential", "assay_type": "cell-based, human", "conditions": "2.5-10 μM, 24 h"}, "[9]": {"biological_target": "T1, CYP2D6-overexpressing HepG2 cells", "assay_type": "cell-based"}, "[10]": {"test_system": "CYP2C19-overexpressing HepG2 cells", "assay": "Perhexiline toxicity endpoints", "assay_type": "cell-based, human", "conditions": "5–10 μM, 24 h"}, "[11]": {"test_system": "CYP1A2-overexpressing HepG2 cells", "assay": "Perhexiline toxicity endpoints", "assay_type": "cell-based, human", "conditions": "5–10 μM, 24 h"}, "[12]": {"biological_target": "T2, CYP3A4-overexpressing HepG2 cells (Homo sapiens, UniProt P08684)", "T2 sequence (P08684 whole entry)": "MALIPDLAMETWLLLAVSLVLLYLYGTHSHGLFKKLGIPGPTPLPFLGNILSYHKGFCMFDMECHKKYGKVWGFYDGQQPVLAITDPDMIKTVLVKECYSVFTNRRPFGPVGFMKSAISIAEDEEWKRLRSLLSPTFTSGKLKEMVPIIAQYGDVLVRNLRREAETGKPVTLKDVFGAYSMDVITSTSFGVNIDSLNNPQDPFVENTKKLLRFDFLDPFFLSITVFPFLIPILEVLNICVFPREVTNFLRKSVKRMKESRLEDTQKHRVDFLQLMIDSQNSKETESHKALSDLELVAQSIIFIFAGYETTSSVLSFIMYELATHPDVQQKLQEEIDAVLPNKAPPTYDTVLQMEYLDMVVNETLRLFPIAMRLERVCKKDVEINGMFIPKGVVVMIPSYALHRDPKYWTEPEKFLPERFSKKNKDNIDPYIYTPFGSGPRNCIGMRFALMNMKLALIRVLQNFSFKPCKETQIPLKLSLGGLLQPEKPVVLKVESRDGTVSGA", "assay_type": "cell-based"}, "[13]": {"test_system": "ATF6, ERN1, EIF2AK3, ATF4, and DDIT3 mRNA in EV control HepG2 cells", "assay": "Quantitative real-time PCR of ER stress genes", "assay_type": "cell-based, human", "conditions": "10 μM, 24 h"}, "[14]": {"test_system": "CHOP in EV control HepG2 cells", "assay": "Western blot of ER stress marker CHOP", "assay_type": "cell-based, human", "conditions": "EV control cells upon perhexiline treatment", "in_short": "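Empty-vector control HepG2 cells seeded at 3 × 10^5 cells/ml in 60 mm plates and treated about 24 h after seeding, with 0.1% v/v DMSO as control. Cells lysed directly in RIPA buffer with protease inhibitor cocktail and total protein quantified. Immunoblotted with primary antibodies against CHOP, using GAPDH as loading reference.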"}, "[15]": {"test_system": "CYP1A2-overexpressing HepG2 cells", "assay": "Mass spectrometry of perhexiline and metabolites in CYP-overexpressing cells", "assay_type": "in vitro ADME, human", "conditions": "5 μM perhexiline, 24 h"}, "[16]": {"test_system": "CYP2C19-overexpressing HepG2 cells", "assay": "Mass spectrometry of perhexiline and metabolites in CYP-overexpressing cells", "assay_type": "in vitro ADME, human", "conditions": "5 μM perhexiline, 24 h"}, "[17]": {"assay": "CellTiter-Blue cell viability assay", "conditions": "human, HepG2 cells"}, "HepG2 cells [18]": {"test_system": "HepG2 cells", "assay": "CellTiter-Blue cell viability assay", "conditions": "2.5-10 μM, 24 h"}, "[19]": {"biological_target": "T1, CYP2D6-overexpressing HepG2 cells", "assay": "Mass spectrometry of perhexiline and metabolites in CYP-overexpressing cells", "conditions": "5 μM perhexiline, 24 h"}, "[20]": {"biological_target": "T2, CYP3A4-overexpressing HepG2 cells", "assay": "Mass spectrometry of perhexiline and metabolites in CYP-overexpressing cells", "conditions": "5 μM perhexiline, 24 h"}, "[21]": {"conditions": "ketoconazole (CYP3A4 inhibitor)"}},
  "data": [
    {"smiles": "C1CCC(C(CC2CCCCN2)C2CCCCC2)CC1", "note": "(single isomer, unassigned; (-)) [(−)-perhexiline]", "values": [
      {"measurement": "clearance relative to the other enantiomer", "setting": "[1]; attributed to CYP2D6-mediated metabolism, ref Davies et al. 2008", "value": "higher clearance rate"}
    ]},
    {"smiles": "OC1CCC([C@@H](CC2CCCCN2)C2CCCCC2)CC1", "note": "(stereo in doubt) [cis-OH-Phx]", "values": [
      {"measurement": "IC50", "setting": "HepG2 cells [2]", "value": 90, "unit": "µM"}
    ]},
    {"smiles": "O[C@H]1CC[C@H](C(CC2CCCCN2)C2CCCCC2)CC1", "note": "(stereo partly drawn) [M1, trans-OH-Phx-1]", "values": [
      {"measurement": "increase of M1 compared to EV control cells", "setting": "[3]", "value": 2.6, "unit": "fold"}
    ]},
    {"smiles": "CC(=O)N1CCN(c2ccc(OCC3COC(Cn4ccnc4)(c4ccc(Cl)cc4Cl)O3)cc2)CC1", "note": "(stereo not shown) [ketoconazole]", "values": [
      {"measurement": "suppression of formation of M3 (trans-OH-Phx-2)", "setting": "CYP3A4; ketoconazole 2 μM, perhexiline 30 μM", "value": "up to 80%"},
      {"measurement": "effect on formation of M1 (trans-OH-Phx-1)", "setting": "CYP3A4; [21]", "value": "reduced"},
      {"measurement": "effect on formation of M5 (cis-OH-Phx)", "setting": "CYP3A4; [21]", "value": "did not have effect"}
    ]},
    {"smiles": "C=C(C)[C@@H]1CCC2=CC(=O)C[C@@H](C)[C@]2(C)C1", "note": "[nootkatone]", "values": [
      {"measurement": "effect on the formation of M1, M3, and M5", "setting": "CYP2C19; nootkatone 10 μM (CYP2C19 inhibitor)", "value": "did not show significant effect"},
      {"measurement": "effect on the relative abundance of trans-OH-Phx", "setting": "CYP2C19; nootkatone (CYP2C19 inhibitor)", "value": "little effect"}
    ]},
    {"smiles": "C1CCC(C(CC2CCCCN2)C2CCCCC2)CC1", "note": "(stereo not shown) [perhexiline]", "values": [
      {"measurement": "concentration at which cytotoxicity was observed starting", "setting": "[4]; hepatic cells, concentrations ranged from 2.5 μM to 15 μM", "value": 5, "unit": "µM"},
      {"measurement": "lowest concentration at which a decrease in ATP was observed", "setting": "[4]; primary human hepatocytes, 5 to 15 μM", "value": 5, "unit": "µM"},
      {"measurement": "cellular ATP levels at 10 μM", "setting": "HepG2 cells [5]; 10 μM", "value": "largely depleted"},
      {"measurement": "cellular ATP levels", "setting": "HepG2 cells [5]; 2.5–10 μM", "value": "concentration-dependent decrease"},
      {"measurement": "LDH release", "setting": "HepG2 cells [6]", "value": "concentration-dependent increase"},
      {"measurement": "caspase 3/7 activity", "setting": "HepG2 cells [7]", "value": "increase"},
      {"measurement": "mitochondrial membrane potential level (JC-1)", "setting": "HepG2 cells [8]", "value": "significant concentration-dependent decrease"},
      {"measurement": "perhexiline-induced increase in CHOP protein vs EV control", "setting": "[9]", "value": "greatly reduced"},
      {"measurement": "perhexiline-induced increase in ER stress gene mRNA vs EV control", "setting": "[9]; 10 μM, 24 h", "value": "drastically attenuated"},
      {"measurement": "perhexiline-induced increase in caspase 3/7 vs EV control", "setting": "[9]; 24 h", "value": "abolished"},
      {"measurement": "protective effect on ATP levels and LDH release vs EV control", "setting": "[10]", "value": "little protective effect"},
      {"measurement": "protective effect on ATP levels and LDH release vs EV control", "setting": "[11]", "value": "little protective effect"},
      {"measurement": "caspase 3/7 activities, EV control vs CYP3A4 cells", "setting": "[12]", "value": "little difference"},
      {"measurement": "effect in JC-1 staining vs EV control", "setting": "[12]", "value": "marginal protective effect"},
      {"measurement": "protective effect on ATP levels and LDH release vs EV control", "setting": "[12]; 5–10 μM, 24 h", "value": "little protective effect"},
      {"measurement": "mRNA levels of ATF6, ERN1, EIF2AK3, ATF4, and DDIT3 (fold change vs DMSO)", "setting": "[13]", "value": "significantly elevated"},
      {"measurement": "CHOP protein level", "setting": "[14]", "value": "markedly increased"},
      {"measurement": "parent perhexiline level vs EV control", "setting": "[15]", "value": "significant reduction"},
      {"measurement": "parent perhexiline level vs EV control", "setting": "[16]", "value": "significant reduction"},
      {"measurement": "plasma perhexiline beyond 24 h after a single administration", "setting": "[1]; known extensive metabolizers, ref Cooper et al. 1987", "value": "undetectable"},
      {"measurement": "IC50 at 24 h", "setting": "[17]", "value": 8, "unit": "µM"},
      {"measurement": "cell viability", "setting": "HepG2 cells [18]", "value": "significant decrease"},
      {"measurement": "amount of parent perhexiline relative to EV control", "setting": "[19]", "value": 1, "unit": "%"},
      {"measurement": "parent perhexiline level vs EV control", "setting": "[20]", "value": "significant reduction"}
    ]},
    {"smiles": "O[C@H]1CC[C@H](C(CC2CCCCN2)C2CCCCC2)CC1", "note": "(stereo partly drawn) [trans-OH-Phx]", "values": [
      {"measurement": "IC50", "setting": "HepG2 cells [2]", "value": 56, "unit": "µM"},
      {"measurement": "plasma trans-OH-Phx level post-dosage", "setting": "[1]; most patients, ref Amoah et al. 1986, Cooper et al. 1984, 1987", "value": "undetectable"}
    ]}
  ]
}
